What was measured:
Homo sapiens = species: Homo sapiens; experiment: Stabilization of 5'Dabcyl/3'FAM labeled human telomeric sequence G-quadruplex DNA assessed as increase in melting temperature at 2.5 uM pretreated for 5 mins at 30 degreeC followed by 5 mins incubation at 95 degreeC by fluorescence assay
In short: (§1)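 FRET melting in LiP buffer (10 mM LiOH, 50 mM KCl, pH 7.0 with H3PO4), ex 488 nm, em 520 nm. Samples were held 5 min at 30 °C, heated at 1 °C/min to 95 °C, held 5 min, then re-annealed. Tm came from first derivatives; ΔTm = shift with ligand at 2.5; at least three runs.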

[1] = Stabilization of 5'Dabcyl/3'FAM labeled duplex DNA (unknown origin) assessed as increase in melting temperature at 2.5 uM pretreated for 5 mins at 30 degreeC followed by 5 mins incubation at 95 degreeC by fluorescence assay; in short: as §1
RPMI-8226 = experiment: Growth inhibition of human RPMI8226 cells incubated for 48 hrs by sulforhodamine B assay; format: functional; settings: RPMI-8226, 48 h
SR = experiment: Growth inhibition of human SR cells incubated for 48 hrs by sulforhodamine B assay; format: functional
HOP-92 = experiment: Growth inhibition of human HOP92 cells incubated for 48 hrs by sulforhodamine B assay; format: functional; settings: HOP-92, 48 h
NCI-H226 = experiment: Growth inhibition of human NCI-H226 cells incubated for 48 hrs by sulforhodamine B assay; format: functional; settings: NCI-H226, 48 h
NCI-H322M = experiment: Growth inhibition of human NCI-H322M cells incubated for 48 hrs by sulforhodamine B assay; format: functional
NCI-H460 = experiment: Growth inhibition of human NCI-H460 cells incubated for 48 hrs by sulforhodamine B assay; format: functional; settings: NCI-H460, 48 h
HCC 2998 = experiment: Growth inhibition of human HCC2998 cells incubated for 48 hrs by sulforhodamine B assay; format: functional; settings: HCC 2998, 48 h
HCT-116 = experiment: Growth inhibition of human HCT116 cells incubated for 48 hrs by sulforhodamine B assay; format: functional; settings: HCT-116, 48 h
SW-620 = experiment: Growth inhibition of human SW620 cells incubated for 48 hrs by sulforhodamine B assay; format: functional; settings: SW-620, 48 h
SF-268 = experiment: Growth inhibition of human SF268 cells incubated for 48 hrs by sulforhodamine B assay; format: functional; settings: SF-268, 48 h
SF-295 = experiment: Growth inhibition of human SF295 cells incubated for 48 hrs by sulforhodamine B assay; format: functional; settings: SF-295, 48 h
SNB-75 = experiment: Growth inhibition of human SNB75 cells incubated for 48 hrs by sulforhodamine B assay; format: functional; settings: SNB-75, 48 h
U-251 = experiment: Growth inhibition of human U251 cells incubated for 48 hrs by sulforhodamine B assay; format: functional; settings: U-251, 48 h
LOX IMVI = experiment: Growth inhibition of human LOXIMVI cells incubated for 48 hrs by sulforhodamine B assay; format: functional
M14 = experiment: Growth inhibition of human M14 cells incubated for 48 hrs by sulforhodamine B assay; format: functional; settings: M14, 48 h
MDA-MB-435 = experiment: Growth inhibition of human MDA-MB-435 cells incubated for 48 hrs by sulforhodamine B assay; format: functional; settings: MDA-MB-435, 48 h
SK-MEL-2 = experiment: Growth inhibition of human SK-MEL-2 cells incubated for 48 hrs by sulforhodamine B assay; format: functional; settings: SK-MEL-2, 48 h
SK-MEL-28 = experiment: Growth inhibition of human SK-MEL-28 cells incubated for 48 hrs by sulforhodamine B assay; format: functional; settings: SK-MEL-28, 48 h
UACC-257 = experiment: Growth inhibition of human UACC257 cells incubated for 48 hrs by sulforhodamine B assay; format: functional; settings: UACC-257, 48 h
IGROV-1 = experiment: Growth inhibition of human IGROV1 cells incubated for 48 hrs by sulforhodamine B assay; format: functional; settings: IGROV-1, 48 h
OVCAR-3 = experiment: Growth inhibition of human OVCAR3 cells incubated for 48 hrs by sulforhodamine B assay; format: functional; settings: OVCAR-3, 48 h
OVCAR-4 = experiment: Growth inhibition of human OVCAR4 cells incubated for 48 hrs by sulforhodamine B assay; format: functional; settings: OVCAR-4, 48 h
OVCAR-5 = experiment: Growth inhibition of human OVCAR5 cells incubated for 48 hrs by sulforhodamine B assay; format: functional; settings: OVCAR-5, 48 h
OVCAR-8 = experiment: Growth inhibition of human OVCAR8 cells incubated for 48 hrs by sulforhodamine B assay; format: functional; settings: OVCAR-8, 48 h
NCI/ADR-RES = experiment: Growth inhibition of human NCI-ADR-RES cells incubated for 48 hrs by sulforhodamine B assay; format: functional
SK-OV-3 = experiment: Growth inhibition of human SKOV3 cells incubated for 48 hrs by sulforhodamine B assay; format: functional; settings: SK-OV-3, 48 h
786-0 = experiment: Growth inhibition of human 786-0 cells incubated for 48 hrs by sulforhodamine B assay; format: functional; settings: 786-0, 48 h
A498 = experiment: Growth inhibition of human A498 cells incubated for 48 hrs by sulforhodamine B assay; format: functional; settings: A498, 48 h
ACHN = experiment: Growth inhibition of human ACHN cells incubated for 48 hrs by sulforhodamine B assay; format: functional
CAKI-1 = experiment: Growth inhibition of human Caki1 cells incubated for 48 hrs by sulforhodamine B assay; format: functional; settings: CAKI-1, 48 h
RXF 393 = experiment: Growth inhibition of human RXF393 cells incubated for 48 hrs by sulforhodamine B assay; format: functional; settings: RXF 393, 48 h
SN12C = experiment: Growth inhibition of human SN12C cells incubated for 48 hrs by sulforhodamine B assay; format: functional
TK-10 = experiment: Growth inhibition of human TK10 cells incubated for 48 hrs by sulforhodamine B assay; format: functional; settings: TK-10, 48 h
UO-31 = experiment: Growth inhibition of human UO31 cells incubated for 48 hrs by sulforhodamine B assay; format: functional; settings: UO-31, 48 h
PC-3 = experiment: Growth inhibition of human PC3 cells incubated for 48 hrs by sulforhodamine B assay; format: functional; settings: PC-3, 48 h
DU-145 = experiment: Growth inhibition of human DU145 cells incubated for 48 hrs by sulforhodamine B assay; format: functional; settings: DU-145, 48 h
MCF7 = experiment: Growth inhibition of human MCF7 cells incubated for 48 hrs by sulforhodamine B assay; format: functional; settings: MCF7, 48 h
MDA-MB-231 = experiment: Growth inhibition of human MDA-MB-231 cells incubated for 48 hrs by sulforhodamine B assay; format: functional; settings: MDA-MB-231, 48 h
Hs-578T = experiment: Growth inhibition of human Hs 578T cells incubated for 48 hrs by sulforhodamine B assay; format: functional
BT-549 = experiment: Growth inhibition of human BT549 cells incubated for 48 hrs by sulforhodamine B assay; format: functional; settings: BT-549, 48 h
T47D = experiment: Growth inhibition of human T47D cells incubated for 48 hrs by sulforhodamine B assay; format: functional
MDA-MB-468 = experiment: Growth inhibition of human MDA-MB-468 cells incubated for 48 hrs by sulforhodamine B assay; format: functional; settings: MDA-MB-468, 48 h

COc1ccccc1CNCCCN1C(=O)c2ccc3c4c(ccc(c24)C1=O)C(=O)N(CCCNCCCN)C3=O
ΔTm (Homo sapiens): 13.3 °C | ΔTm [1]: 7 °C | GI50 (RPMI-8226): 0.612 µM | GI50 (SR): 0.028 µM | GI50 (HOP-92): 1.12 µM | GI50 (NCI-H226): 0.746 µM | GI50 (NCI-H322M): 1.07 µM | GI50 (NCI-H460): 0.154 µM | GI50 (HCC 2998): 0.352 µM | GI50 (HCT-116): 0.135 µM | GI50 (SW-620): 0.109 µM | GI50 (SF-268): 0.41 µM | GI50 (SF-295): 0.456 µM | GI50 (SNB-75): 1.29 µM | GI50 (U-251): 0.108 µM | GI50 (LOX IMVI): 0.302 µM | GI50 (M14): 0.992 µM | GI50 (MDA-MB-435): 0.57 µM | GI50 (SK-MEL-2): 0.907 µM | GI50 (SK-MEL-28): 0.753 µM | GI50 (UACC-257): 0.625 µM | GI50 (IGROV-1): 0.275 µM | GI50 (OVCAR-3): 0.332 µM | GI50 (OVCAR-4): 0.873 µM | GI50 (OVCAR-5): 1.41 µM | GI50 (OVCAR-8): 0.073 µM | GI50 (NCI/ADR-RES): 1.17 µM | GI50 (SK-OV-3): 1.04 µM | GI50 (786-0): 0.715 µM | GI50 (A498): 0.398 µM | GI50 (ACHN): 0.529 µM | GI50 (CAKI-1): 0.828 µM | GI50 (RXF 393): 0.246 µM | GI50 (SN12C): 0.538 µM | GI50 (TK-10): 1.61 µM | GI50 (UO-31): 0.745 µM | GI50 (PC-3): 0.477 µM | GI50 (DU-145): 0.638 µM | GI50 (MCF7): 0.129 µM | GI50 (MDA-MB-231): 1.42 µM | GI50 (Hs-578T): 1.22 µM | GI50 (BT-549): 1.44 µM | GI50 (T47D): 0.793 µM | GI50 (MDA-MB-468): 0.246 µM

COc1ccccc1CNCCCN1C(=O)c2ccc3c4c(ccc(c24)C1=O)C(=O)N(CCCCNCCCN)C3=O
ΔTm (Homo sapiens): 22.2 °C | ΔTm [1]: 9.1 °C | GI50 (RPMI-8226): 1.95 µM | GI50 (SR): 0.038 µM | GI50 (HOP-92): 2.04 µM | GI50 (NCI-H226): 2.26 µM | GI50 (NCI-H322M): 2.15 µM | GI50 (NCI-H460): 0.767 µM | GI50 (HCC 2998): 0.81 µM | GI50 (HCT-116): 0.742 µM | GI50 (SW-620): 0.641 µM | GI50 (SF-268): 1.66 µM | GI50 (SF-295): 3.66 µM | GI50 (SNB-75): 16.7 µM | GI50 (U-251): 0.787 µM | GI50 (LOX IMVI): 1.03 µM | GI50 (M14): 1.9 µM | GI50 (MDA-MB-435): 0.96 µM | GI50 (SK-MEL-2): 1.09 µM | GI50 (SK-MEL-28): 1.63 µM | GI50 (UACC-257): 0.916 µM | GI50 (IGROV-1): 1.44 µM | GI50 (OVCAR-3): 0.338 µM | GI50 (OVCAR-4): 0.713 µM | GI50 (OVCAR-5): 3.05 µM | GI50 (OVCAR-8): 0.826 µM | GI50 (NCI/ADR-RES): 5.99 µM | GI50 (SK-OV-3): 4.03 µM | GI50 (786-0): 2.27 µM | GI50 (A498): 4.4 µM | GI50 (ACHN): 3.73 µM | GI50 (CAKI-1): 13.2 µM | GI50 (RXF 393): 0.886 µM | GI50 (SN12C): 0.947 µM | GI50 (TK-10): 2.62 µM | GI50 (UO-31): 3.52 µM | GI50 (PC-3): 2.3 µM | GI50 (DU-145): 1.59 µM | GI50 (MCF7): 0.643 µM | GI50 (MDA-MB-231): 2.68 µM | GI50 (Hs-578T): 2.31 µM | GI50 (BT-549): 2.23 µM | GI50 (T47D): 1.3 µM | GI50 (MDA-MB-468): 0.284 µM

CNCCCNCCCCNCCCN1C(=O)c2ccc3c4c(ccc(c24)C1=O)C(=O)N(CCCNCc1ccccc1OC)C3=O
ΔTm (Homo sapiens): 26.1 °C | ΔTm [1]: 17.1 °C | GI50 (RPMI-8226): 3 µM | GI50 (SR): 4.42 µM | GI50 (HOP-92): 2.21 µM | GI50 (NCI-H226): 2.17 µM | GI50 (NCI-H322M): 2.21 µM | GI50 (NCI-H460): 2.53 µM | GI50 (HCC 2998): 3.12 µM | GI50 (HCT-116): 2.04 µM | GI50 (SW-620): 2.16 µM | GI50 (SF-268): 3.51 µM | GI50 (SF-295): 1.33 µM | GI50 (SNB-75): 1.05 µM | GI50 (U-251): 3.24 µM | GI50 (LOX IMVI): 3.03 µM | GI50 (M14): 2.63 µM | GI50 (MDA-MB-435): 0.795 µM | GI50 (SK-MEL-2): 4.46 µM | GI50 (SK-MEL-28): 1.4 µM | GI50 (UACC-257): 1.25 µM | GI50 (IGROV-1): 3.02 µM | GI50 (OVCAR-3): 2.93 µM | GI50 (OVCAR-4): 1.7 µM | GI50 (OVCAR-5): 5.35 µM | GI50 (OVCAR-8): 2.89 µM | GI50 (NCI/ADR-RES): 7.09 µM | GI50 (SK-OV-3): 6.19 µM | GI50 (786-0): 3.36 µM | GI50 (A498): 1.78 µM | GI50 (ACHN): 2.86 µM | GI50 (CAKI-1): 2.25 µM | GI50 (RXF 393): 3.82 µM | GI50 (SN12C): 2.95 µM | GI50 (TK-10): 4.08 µM | GI50 (UO-31): 4.31 µM | GI50 (PC-3): 7.45 µM | GI50 (DU-145): 5.09 µM | GI50 (MCF7): 2.77 µM | GI50 (MDA-MB-231): 4.63 µM | GI50 (Hs-578T): 2.9 µM | GI50 (BT-549): 3.4 µM | GI50 (T47D): 0.342 µM | GI50 (MDA-MB-468): 1.89 µM
